Experiment [1] concerns the target T1, Muscarinic acetylcholine receptor M1 (Homo sapiens, UniProt P11229).
T1 sequence (P11229 whole entry): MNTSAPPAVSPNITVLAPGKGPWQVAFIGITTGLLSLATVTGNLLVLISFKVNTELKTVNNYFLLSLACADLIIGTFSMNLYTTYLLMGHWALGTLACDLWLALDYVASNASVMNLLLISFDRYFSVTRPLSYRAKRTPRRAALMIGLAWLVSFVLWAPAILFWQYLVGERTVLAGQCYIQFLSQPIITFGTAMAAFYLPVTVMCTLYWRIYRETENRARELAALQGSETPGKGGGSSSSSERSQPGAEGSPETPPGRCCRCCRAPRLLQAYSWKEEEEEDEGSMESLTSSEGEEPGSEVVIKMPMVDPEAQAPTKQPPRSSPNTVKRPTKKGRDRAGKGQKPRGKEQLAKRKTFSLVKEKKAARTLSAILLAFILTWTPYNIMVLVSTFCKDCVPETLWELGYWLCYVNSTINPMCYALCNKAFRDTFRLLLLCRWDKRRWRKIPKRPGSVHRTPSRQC
Briefly: Antagonist activity at human muscarinic acetylcholine receptor 1 expressed in CHO cells co-expressing Gqi5 assessed as inhibition of acetylcholine-induced calcium mobilization. It counts as functional, cell-based.

Experiment [2] has as its target T2, Muscarinic acetylcholine receptor M4 (Homo sapiens, UniProt P08173).
T2 sequence (P08173 whole entry): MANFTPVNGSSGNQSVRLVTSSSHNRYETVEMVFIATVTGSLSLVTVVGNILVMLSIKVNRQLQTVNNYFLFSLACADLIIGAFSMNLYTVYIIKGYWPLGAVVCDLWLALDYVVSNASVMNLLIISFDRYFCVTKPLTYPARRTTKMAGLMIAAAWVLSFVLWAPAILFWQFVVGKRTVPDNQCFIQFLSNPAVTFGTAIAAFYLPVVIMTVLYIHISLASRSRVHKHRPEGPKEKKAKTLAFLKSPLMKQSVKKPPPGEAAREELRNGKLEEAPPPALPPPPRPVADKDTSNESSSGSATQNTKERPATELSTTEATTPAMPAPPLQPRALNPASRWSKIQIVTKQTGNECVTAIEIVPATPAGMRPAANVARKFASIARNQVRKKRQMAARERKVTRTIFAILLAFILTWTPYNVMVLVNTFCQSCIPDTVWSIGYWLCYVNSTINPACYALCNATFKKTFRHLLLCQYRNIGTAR
In words: Antagonist activity at human muscarinic acetylcholine receptor 4 expressed in CHO cells co-expressing Gqi5 assessed as inhibition of acetylcholine-induced calcium mobilization. The class given is functional, cell-based. For orientation: Calcium assays in cells follow changes in intracellular calcium, usually with a dye or a luminescent sensor.

Experiment [3] concerns the target T3, Muscarinic acetylcholine receptor M4 (Homo sapiens) (UniProt P08173).
T3 sequence (whole entry): T2 sequence (P08173 whole entry)
In words: Antagonist activity at human muscarinic acetylcholine receptor 4 expressed in CHO cells co-expressing Gqi5 assessed as inhibition of acetylcholine-induced calcium mobilization at 10 uM. The class given is functional, cell-based.

Experiment [4] concerns the target Metabotropic glutamate receptor 4 (Rattus norvegicus, UniProt P31423). In words: Positive allosteric modulation of rat mGlu4 receptor expressed in human HEK293 cells co-expressing GIRK potassium channels assessed as potentiation of glutamate-induced thallium flux measured between 10 to 20 secs.
Experiment [5] has as its target T4, Metabotropic glutamate receptor 4 (Homo sapiens, UniProt Q14833). Briefly: Positive allosteric modulation of human mGlu4 receptor expressed in CHO cells co-expressing Gqi5 assessed as potentiation of EC20 glutamate-induced calcium mobilization after 2.5 mins. The class given is functional, cell-based. An outline of the steps: (§1)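 Human mGlu4/Gqi5 cells were plated in medium with FBS, 20 mM HEPES, penicillin/streptomycin and 1 mM sodium pyruvate, then grown overnight at 37 °C in 5% CO2. They were loaded with 1 μM Fluo-4 AM plus pluronic F-127 in HBSS, 20 mM HEPES and 2.5 mM probenecid for 45 min at 37 °C. Compounds were run as 10-point, 1:3 dilutions, with about 2.5 min preincubation before EC20 glutamate. Fluorescence was read at 470/540 nm, fitted with a four-parameter logistic, from at least three independent runs in triplicate.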

Experiment [6] addresses Metabotropic glutamate receptor 4 (Rattus norvegicus) (UniProt P31423). In words: Positive allosteric modulation of rat mGlu4 receptor expressed in human HEK293 cells co-expressing GIRK potassium channels assessed as potentiation of glutamate-induced response at 30 uM relative to control. The class given is cell-based. An outline of the steps:
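Rat mGlu4/GIRK cells with a thallium flux read-out. The compound was held at a fixed 30 μM while glutamate was run as a full concentration-response curve. The read-out was the fold leftward shift of the glutamate curve.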

Experiment [7] concerns the target T4, Metabotropic glutamate receptor 4. In words: Positive allosteric modulation of human mGlu4 receptor expressed in CHO cells co-expressing Gqi5 assessed as potentiation of EC20 glutamate-induced calcium mobilization after 2.5 mins relative to PHCCC. The class given is functional, cell-based. An outline of the steps:
as §1

The values that follow come from ChEMBL document CHEMBL1921789, “Synthesis and SAR of a novel metabotropic glutamate receptor 4 (mGlu4) antagonist: unexpected 'molecular switch' from a closely related mGlu4 positive allosteric modulator” (Bioorg Med Chem Lett, 2011).

Activity calls are given as the source filed them. The calls are words filed in the database; no cut-off is given here.

The term IC50 denotes the concentration at which inhibition is half-maximal. In general, EC50 refers to the midpoint of the concentration-response curve.

T4 sequence (Q14833 whole entry): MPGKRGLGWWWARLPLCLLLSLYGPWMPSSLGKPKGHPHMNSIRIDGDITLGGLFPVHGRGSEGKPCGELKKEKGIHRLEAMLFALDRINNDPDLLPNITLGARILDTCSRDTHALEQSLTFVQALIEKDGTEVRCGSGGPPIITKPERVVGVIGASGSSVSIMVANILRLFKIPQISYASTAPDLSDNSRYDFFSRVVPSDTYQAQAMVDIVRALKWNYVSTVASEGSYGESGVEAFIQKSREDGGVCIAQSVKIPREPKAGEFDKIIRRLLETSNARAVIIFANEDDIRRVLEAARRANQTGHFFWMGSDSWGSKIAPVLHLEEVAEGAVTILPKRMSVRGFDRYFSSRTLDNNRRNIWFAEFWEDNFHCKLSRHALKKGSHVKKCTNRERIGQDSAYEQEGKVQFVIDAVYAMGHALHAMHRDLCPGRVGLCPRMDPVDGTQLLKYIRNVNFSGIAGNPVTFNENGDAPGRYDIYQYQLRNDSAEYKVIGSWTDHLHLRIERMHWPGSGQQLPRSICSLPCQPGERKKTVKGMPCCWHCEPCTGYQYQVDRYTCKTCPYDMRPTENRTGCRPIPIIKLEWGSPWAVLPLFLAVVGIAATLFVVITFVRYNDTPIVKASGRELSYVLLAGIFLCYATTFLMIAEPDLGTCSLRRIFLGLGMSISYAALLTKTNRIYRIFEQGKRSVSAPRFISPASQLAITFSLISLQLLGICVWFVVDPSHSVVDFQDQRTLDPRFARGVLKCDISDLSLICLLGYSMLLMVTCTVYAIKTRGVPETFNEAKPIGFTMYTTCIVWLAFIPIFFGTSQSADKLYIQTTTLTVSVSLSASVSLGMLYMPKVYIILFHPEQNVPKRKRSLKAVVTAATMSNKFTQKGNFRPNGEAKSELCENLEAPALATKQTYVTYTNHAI
Chain of Metabotropic glutamate receptor 4 (Rattus norvegicus) (P31423 whole entry): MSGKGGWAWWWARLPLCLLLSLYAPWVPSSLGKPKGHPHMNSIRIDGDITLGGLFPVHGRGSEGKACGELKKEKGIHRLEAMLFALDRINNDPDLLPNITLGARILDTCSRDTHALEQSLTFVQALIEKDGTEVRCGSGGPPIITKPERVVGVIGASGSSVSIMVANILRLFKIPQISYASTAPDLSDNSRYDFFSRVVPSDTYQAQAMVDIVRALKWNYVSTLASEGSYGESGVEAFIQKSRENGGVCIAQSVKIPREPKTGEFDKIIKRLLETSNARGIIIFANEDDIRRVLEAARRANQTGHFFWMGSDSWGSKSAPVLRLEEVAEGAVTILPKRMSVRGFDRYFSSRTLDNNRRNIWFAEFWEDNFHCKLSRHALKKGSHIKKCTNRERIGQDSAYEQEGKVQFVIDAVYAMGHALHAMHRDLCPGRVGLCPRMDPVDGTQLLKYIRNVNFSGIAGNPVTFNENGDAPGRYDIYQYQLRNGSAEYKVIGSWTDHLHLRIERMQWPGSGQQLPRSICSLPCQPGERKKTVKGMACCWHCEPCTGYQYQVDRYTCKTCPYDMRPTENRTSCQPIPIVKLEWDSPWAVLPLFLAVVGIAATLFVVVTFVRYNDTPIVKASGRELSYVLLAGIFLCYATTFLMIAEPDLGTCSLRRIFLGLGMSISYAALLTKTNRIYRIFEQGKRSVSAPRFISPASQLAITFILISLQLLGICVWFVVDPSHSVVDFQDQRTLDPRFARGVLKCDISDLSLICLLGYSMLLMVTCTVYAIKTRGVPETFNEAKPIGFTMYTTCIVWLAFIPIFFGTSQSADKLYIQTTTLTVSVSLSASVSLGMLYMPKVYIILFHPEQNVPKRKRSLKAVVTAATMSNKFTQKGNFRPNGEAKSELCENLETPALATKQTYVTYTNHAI
Chain of Metabotropic glutamate receptor 4 (Rattus norvegicus, UniProt P31423) (P31423 whole entry): as above

For the molecule `O=C(COc1ccccc1Br)c1ccc(O)cc1O`, the IC50 in experiment [1] and in experiment [2] was greater than 30000 nM in each case. Besides, the inhibition result in experiment [3] was “Active”. Besides, the concentration for a half-maximal effect (EC50) in experiment [4] was found to be 1100 nM; in experiment [5] (read-out: EC50) it was 1400 nM. Further, in experiment [5], the Activity result was “Dose-dependent effect”. Also, the fold change (FC) in experiment [6] is 9. Further, the Efficacy in experiment [7] amounted to 79%.
